# Results pooled from the literature.
# Lines come from different studies, so protocols differ.
SMILES,target or system,assay,system,conditions,measurement,result
Cc1ccc2c(CNCC3(N4CCCC4)COC3)c[nH]c2c1,GBM6,cell growth or viability,,"30 µM, 48 h",viability,60.6%
Cc1nc(C)c(-c2ccc(Oc3ccc(OC(F)(F)F)cc3)cc2)c(OC(=O)N(CCNC(C)C)C(C)C)c1Br,HEK293,cell growth or viability,,,IC50,> 10 µM
Cc1cccc2c(CNCC3(N4CCCC4)COC3)c[nH]c12,GBM6,cell growth or viability,,"30 µM, 48 h",viability,60.4%
CO[C@H]1/C=C/O[C@@]2(C)Oc3c(C)c(O)c4c(O)c(c(/C=N/N5CCN(C)CC5)c(O)c4c3C2=O)NC(=O)/C(C)=C\C=C\[C@H](C)[C@H](O)[C@@H](C)[C@@H](O)[C@@H](C)[C@H](OC(C)=O)[C@@H]1C,Mycobacterium avium,microbial growth,,6 days,MIC,< 0.78 µM
COc1nc2ccc(Br)cc2cc1[C@@H](c1ccccc1)[C@@](O)(CCN(C)C)c1cccc2ccccc12,Mycolicibacterium phlei,microbial growth,,,MIC,0.05 µg/mL
N.N.[Cl][Pt][Cl],SK-MEL-28,"cell growth or viability, resazurin",,dark,EC50,2.8 µM
CO[C@H]1/C=C/O[C@@]2(C)Oc3c(C)c(O)c4c(O)c(c(/C=N/N5CCN(C)CC5)c(O)c4c3C2=O)NC(=O)/C(C)=C\C=C\[C@H](C)[C@H](O)[C@@H](C)[C@@H](O)[C@@H](C)[C@H](OC(C)=O)[C@@H]1C,Mycobacterium avium,microbial growth,ATCC25291,,MIC,3.1 µg/mL
COc1ccc(OC)c(C=CC(=O)NC2CCC(CN3CCC(c4c[nH]c5ccccc45)CC3)CC2)c1 (stereo not shown),HEK293,cell growth or viability,,,IC50,> 10 µM
COC(=O)C1=C(C)NC(C)=C(C(=O)OCCN(C)Cc2ccccc2)C1c1cccc([N+](=O)[O-])c1 (stereo not shown),Vesicular stomatitis virus,"viral entry, inhibitor",Vero C1008,pseudovirus,IC50,25 to 70 µM
CCCCCCCc1cc(=O)c2ccccc2[nH]1,HEK293,cell growth or viability,,,IC50,> 10 µM
c1ccc(-c2ccc(C(c3ccccc3)n3ccnc3)cc2)cc1 (stereo not shown),Vesicular stomatitis virus,"viral entry, inhibitor",Vero C1008,pseudovirus,IC50,30 to 40 µM
CNCCCN(C)C(=O)Oc1c(Br)c(C)nc(C)c1-c1ccc(Oc2ccc(OC(F)(F)F)cc2)cc1,HEK293,cell growth or viability,,,IC50,> 10 µM
O=c1c2ccccc2[se]n1-c1ccccc1,HEK293,"cell growth or viability, MTT",,"250 µM, 72 h",inhibition,64%
